In ChEMBL document CHEMBL5154824, “Design and synthesis of multifunctional microtubule targeting agents endowed with dual pro-apoptotic and anti-autophagic efficacy” (Eur J Med Chem, 2022):
Active and inactive are the calls of the source. The calls are words filed in the database; no cut-off is given here.

Columns and labels:
Ca9-22 = test: Cytotoxicity against human Ca9-22 cells assessed as reduction in cell viability measured after 48 hrs by alamar blue viability assay; type: functional, cell-based; settings: Ca9-22, 48 h
Method in brief: (§1)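 Oral squamous carcinoma cells were exposed for 48 h to at least 8 increasing concentrations. Viability was read by AlamarBlue. IC50 is the concentration that halves viability, taken as the mean ± SD of at least three independent experiments.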

[1] = Induction of Pro-apoptosis in human HL-60 cells assessed as increase in apoptotic cells at 10 uM after 48 hrs by Annexin-V/PI-staining based flow cytometry; type: functional
[2] = Mutagenicity in Salmonella typhimurium TA100 in absence of rat liver S9 fraction at 0.3 to 60 uM by AMES test; type: toxicity; settings: salmonella enterica subsp. enterica serovar typhimurium, s9, 60 µM; dose 0.3-60 µM
NIH3T3 = test: Cytotoxicity against mouse NIH3T3 cells assessed as inhibition of cell growth measured after 24 hrs by neutral red uptake assay; type: functional, cell-based; settings: NIH3T3, 24 h
Method in brief: (§2)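 Neutral red uptake viability test. NIH3T3 fibroblasts or primary human oral epithelial cells were exposed to compound at 0.1 to 120 μM. EC50 was derived, with SD below 5%.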

HeLa [3] = test: Induction of autophagy in human HeLa cells assessed as increasing number of autophagosomes at 1 to 10 uM incubated for 3 hrs with HBSS medium by immunofluorescence based laser scanning confocal microscopic analysis; type: functional, cell-based; settings: dose 1-10 µM
Method in brief: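 HeLa cells were treated in HBSS at 1 or 10 μM, with BafA1 300 nM as reference, for 3 h. After fixation in ice-cold methanol, LC3 and LAMP1 were immunostained. Laser scanning confocal microscopy assessed autophagosome number and LC3/LAMP1 colocalisation.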

HL-60 [4] = test: Induction of autophagy in human HL-60 cells assessed as increase in LC3-II protein level at 10 uM measured up to 1 hr by Immunoblotting analysis; type: functional, cell-based
A549 = test: Cytotoxicity against human A549 cells assessed as inhibition of cell growth measured after 48 hrs by MTT assay; type: functional, cell-based; settings: A549, 48 h
KYSE-520 cell line [5] = test: Induction of apoptosis in human KYSE520 cells assessed as increase in apoptotic cells at 3 to 10 uM after 72 hrs by Annexin V-FITC/PI staining based flow cytometry method; type: functional, cell-based; settings: dose 3-10 µM
Method in brief: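 KYSE-520 cells were treated at 3 and 10 μM for 72 h, then analysed by flow cytometry after Annexin V/PI dual staining.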

OE33 = test: Cytotoxicity against human OE33 cells assessed as inhibition of cell growth measured after 72 hrs by MTT assay; type: functional, cell-based; settings: OE33, 72 h
Method in brief: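 Oesophageal adenocarcinoma lines were exposed to at least 8 increasing concentrations for 72 h. Viability was measured by MTT. IC50 is the mean ± SD of at least three independent experiments.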

SCC-4 [6] = test: Cytotoxicity against human SCC-4 cells assessed as reduction in cell viability measured after 48 hrs by alamar blue viability assay; type: functional, cell-based; settings: SCC-4, 48 h; method in brief: as §1
[7] = Metabolic stability in human liver microsomes assessed as half life by HPLC analysis; type: ADME, Microsome
Method in brief: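 Compound incubated with human liver microsomes plus an NADPH-generating system. Log % of compound recovered (100% at 0 min) was plotted against incubation time and fitted to a monoexponential decay. Controls were boiled microsomes, or microsomes without NADPH-GS, at 37 °C for 60 min.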

[8] = Cytotoxicity against human TR146 cells assessed as reduction in cell viability measured after 48 hrs by alamar blue viability assay; type: functional, cell-based; settings: TR146, 48 h; method in brief: as §1
HeLa [9] = test: Induction of cell morphological changes in human HeLa cells at 10 uM measured after 3 hrs by LysoTracker Red staining based microscopic analysis; type: functional
Method in brief: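 Living HeLa cells were treated at 10 μM, or with BafA1 at 300 nM, for 3 h, then incubated with 75 nM LysoTracker red. Cells were imaged by spinning disc microscopy at 37 °C, 5% CO2.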

HL-60 [10] = test: Induction of autophagy in human HL-60 cells assessed as increase in LC3-II protein level at 10 uM in presence of chloroquine […] by Immunoblotting analysis; type: functional, cell-based
[11] = Mutagenicity in Salmonella typhimurium TA98 in presence of rat liver S9 fraction at 0.3 to 60 uM by AMES test; type: toxicity, subcellular; settings: salmonella enterica subsp. enterica serovar typhimurium, s9, 60 µM; dose 0.3-60 µM
SCC-4 [12] = test: Induction of autophagy in human SCC-4 cells assessed as increase in LC3-II to LC3-I ratio at 10 uM incubated for 30 mins in presence of EBSS followed by compound addition and measured after 3 hrs by Western blot analysis; type: functional, cell-based
Method in brief: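 SCC4 cells were pre-incubated with or without EBSS for 30 min, then given 10 μM compound, with 10 μM chloroquine as reference, for 3 h. LC3-I/II was assessed by Western blot with GAPDH loading control. The LC3-II/LC3-I ratio came from densitometry, as mean ± SEM of four experiments, with an unpaired one-tailed t-test.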

SCC-4 [13] = test: Induction of autophagy in human SCC-4 cells assessed as decrease in UlK1 protein level at 10 uM in measured after 24 hrs by Immunoblotting analysis; type: functional, cell-based
Method in brief: (§3)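 SCC4 cells under basal conditions were treated at 10 μM for 24 h. Autophagy-related proteins were immunoblotted, and densitometry was expressed as a ratio normalised to vehicle control.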

HeLa [14] = test: Induction of morphological changes in human HeLa cells assessed as golgi complex fragmentation at 10 uM incubated for 3 hrs by phalloidin staining based laser scanning confocal microscopic analysis; type: functional, cell-based
Method in brief: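 HeLa cells in growth medium were treated at 1 or 10 μM, with BafA1 300 nM as reference, for 3 h. Cells were fixed in 4% PFA, stained with anti-GM130 for the Golgi and AF647-phalloidin for actin, and imaged by laser scanning confocal microscopy.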

HL-60 [15] = test: Induction of autophagy in human HL-60 cells assessed as increase in p62 protein level at 10 uM […] by Immunoblotting analysis; type: functional, cell-based
KYSE-520 cell line [16] = test: Cytotoxicity against human KYSE520 cells assessed as inhibition of cell growth measured after 72 hrs by alamar blue viability assay; type: functional, cell-based; settings: KYSE-520, 72 h
Method in brief: (§4)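 KYSE-520 oesophageal cells were exposed to at least 8 increasing concentrations for 48 h or 72 h. Viability was read out to give IC50, as the mean ± SD of at least three independent experiments.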

KYSE-520 cell line [17] = test: Cytotoxicity against human KYSE520 cells assessed as inhibition of cell growth measured after 48 hrs by alamar blue viability assay; type: functional, cell-based; settings: KYSE-520, 48 h; method in brief: as §4
[18] = Cytotoxicity against human Primary oral epithelial cells assessed as inhibition of cell growth measured after 24 hrs by neutral red uptake assay; type: toxicity, cell-based; method in brief: as §2
[19] = target: Nuclear factor NF-kappa-B complex (Homo sapiens) (UniProt Q00653+P19838+Q04206); test: Inhibition of NF-kappaB phosphorylation in human HL-60 cells at 10 uM measured after 2 hrs by Immunoblotting analysis; type: cell-based
Method in brief: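 HL-60 cells were treated at 10 μM or with DMSO vehicle for 2 h. Phospho-NF-κB and phospho-Erk1/2 were immunoblotted and quantified by densitometry relative to β-tubulin. Data are mean ± SD (n = 2), analysed by one-way ANOVA.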

SCC-4 [20] = test: Induction of autophagy in human SCC-4 cells assessed as increase in UlK1 phosphorylation at 10 uM in measured after 24 hrs by Immunoblotting analysis; type: functional, cell-based; method in brief: as §3

Sequence of Nuclear factor NF-kappa-B complex (Homo sapiens) (P19838 whole entry, looked up): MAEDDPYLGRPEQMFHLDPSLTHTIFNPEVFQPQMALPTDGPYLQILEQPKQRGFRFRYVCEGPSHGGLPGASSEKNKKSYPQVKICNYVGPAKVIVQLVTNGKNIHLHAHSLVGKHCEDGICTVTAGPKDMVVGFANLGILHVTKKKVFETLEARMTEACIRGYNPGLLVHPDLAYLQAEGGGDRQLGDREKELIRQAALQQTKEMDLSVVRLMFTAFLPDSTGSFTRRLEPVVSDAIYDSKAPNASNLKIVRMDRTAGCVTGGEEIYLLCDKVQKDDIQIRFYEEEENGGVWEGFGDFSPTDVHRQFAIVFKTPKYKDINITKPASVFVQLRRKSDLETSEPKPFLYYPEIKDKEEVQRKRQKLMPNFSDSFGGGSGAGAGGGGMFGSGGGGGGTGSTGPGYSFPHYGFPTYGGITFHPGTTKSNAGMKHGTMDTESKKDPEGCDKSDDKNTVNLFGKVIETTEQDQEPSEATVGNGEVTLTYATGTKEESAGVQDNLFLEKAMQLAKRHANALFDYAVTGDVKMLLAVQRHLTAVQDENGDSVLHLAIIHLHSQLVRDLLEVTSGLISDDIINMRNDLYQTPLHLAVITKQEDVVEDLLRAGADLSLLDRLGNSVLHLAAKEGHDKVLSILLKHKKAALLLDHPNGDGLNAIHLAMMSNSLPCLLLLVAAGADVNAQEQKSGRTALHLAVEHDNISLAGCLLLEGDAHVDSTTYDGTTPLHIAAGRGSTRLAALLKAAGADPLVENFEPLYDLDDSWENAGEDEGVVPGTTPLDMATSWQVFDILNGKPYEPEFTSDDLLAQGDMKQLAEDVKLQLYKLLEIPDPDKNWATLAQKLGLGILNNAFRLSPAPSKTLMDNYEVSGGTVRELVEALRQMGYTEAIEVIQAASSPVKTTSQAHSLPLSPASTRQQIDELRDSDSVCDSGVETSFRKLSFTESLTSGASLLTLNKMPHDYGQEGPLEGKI
Sequence of Nuclear factor NF-kappa-B complex (Homo sapiens) (Q00653 whole entry, looked up): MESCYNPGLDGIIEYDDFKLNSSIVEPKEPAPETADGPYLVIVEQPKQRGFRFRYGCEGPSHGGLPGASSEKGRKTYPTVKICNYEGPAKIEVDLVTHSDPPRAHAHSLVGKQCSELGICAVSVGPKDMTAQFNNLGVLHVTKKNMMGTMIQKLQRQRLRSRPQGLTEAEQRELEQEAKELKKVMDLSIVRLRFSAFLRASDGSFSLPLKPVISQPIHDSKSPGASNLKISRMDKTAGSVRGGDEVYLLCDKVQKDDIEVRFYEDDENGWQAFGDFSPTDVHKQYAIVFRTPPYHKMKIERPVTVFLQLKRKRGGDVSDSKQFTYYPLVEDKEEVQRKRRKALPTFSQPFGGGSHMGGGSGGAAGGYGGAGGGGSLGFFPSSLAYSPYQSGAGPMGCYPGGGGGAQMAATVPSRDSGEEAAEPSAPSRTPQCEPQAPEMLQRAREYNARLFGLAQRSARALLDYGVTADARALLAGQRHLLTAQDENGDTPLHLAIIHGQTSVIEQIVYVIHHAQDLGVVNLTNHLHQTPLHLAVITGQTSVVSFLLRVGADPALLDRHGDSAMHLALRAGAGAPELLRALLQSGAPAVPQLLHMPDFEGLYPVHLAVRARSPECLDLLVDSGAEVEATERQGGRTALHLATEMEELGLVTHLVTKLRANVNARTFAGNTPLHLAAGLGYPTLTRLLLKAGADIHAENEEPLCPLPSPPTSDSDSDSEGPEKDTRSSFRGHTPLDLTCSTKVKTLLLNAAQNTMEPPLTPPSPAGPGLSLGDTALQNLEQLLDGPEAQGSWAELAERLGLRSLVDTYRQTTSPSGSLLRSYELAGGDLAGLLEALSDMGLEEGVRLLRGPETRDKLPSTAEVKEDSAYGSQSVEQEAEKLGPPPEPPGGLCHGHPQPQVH
Sequence of Nuclear factor NF-kappa-B complex (Homo sapiens) (Q04206 whole entry, looked up): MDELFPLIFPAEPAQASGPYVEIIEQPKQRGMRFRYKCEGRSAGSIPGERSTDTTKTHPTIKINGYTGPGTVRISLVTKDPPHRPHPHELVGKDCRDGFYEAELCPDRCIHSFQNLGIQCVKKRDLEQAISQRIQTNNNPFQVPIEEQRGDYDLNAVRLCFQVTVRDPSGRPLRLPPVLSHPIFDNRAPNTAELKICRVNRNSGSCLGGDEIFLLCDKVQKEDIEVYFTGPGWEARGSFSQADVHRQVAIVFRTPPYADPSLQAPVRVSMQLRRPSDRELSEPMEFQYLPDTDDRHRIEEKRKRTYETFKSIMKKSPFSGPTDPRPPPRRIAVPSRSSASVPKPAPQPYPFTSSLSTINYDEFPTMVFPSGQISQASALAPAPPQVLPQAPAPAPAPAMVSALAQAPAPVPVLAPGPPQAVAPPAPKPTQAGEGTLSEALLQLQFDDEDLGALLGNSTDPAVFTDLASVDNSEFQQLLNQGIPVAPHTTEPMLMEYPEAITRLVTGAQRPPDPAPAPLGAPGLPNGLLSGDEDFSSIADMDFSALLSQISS

SMILES | IC50 (Ca9-22) [nM] | Activity [1] | Activity [2] | EC50 (NIH3T3) [nM] | Activity (HeLa [3]) | Activity (HL-60 [4]) | IC50 (A549) [nM] | Activity (KYSE-520 cell line [5]) | IC50 (OE33) [nM] | IC50 (SCC-4 [6]) [nM] | half-life [7] [h] | IC50 [8] [nM] | Activity (HeLa [9]) | Activity (HL-60 [10]) | Activity [11] | Activity (SCC-4 [12]) | Activity (SCC-4 [13]) | Activity (HeLa [14]) | Activity (HL-60 [15]) | IC50 (KYSE-520 cell line [16]) [nM] | also measured
CN1CCN(C(=O)OC2=C(c3cccc4ncccc34)Oc3cc4ccccc4cc3-n3cccc32)CC1 | 130 | >=70% | Non-Toxic | 450 | Active | Active | 774 | Active | 400 | 540 | 0.513 | 880 | Active | Active | Non-Toxic | Active | Active | Active | Active | 1680 | IC50 (KYSE-520 cell line [17]): 3600 nM; EC50 at 24 h [18]: 45000 nM; inhibition [19]: Active; Activity (SCC-4 [20]): Active
O=C(OC1=C(c2cccc3ncccc23)Oc2cc3ccccc3cc2-n2cccc21)C1CCNCC1 | 2000 | >=70% | Non-Toxic | 600 | Active | Active | 6150 | Active | 1930 | 850 | 1.52 | 4500 | Active | Active | Non-Toxic | Active | Active | Active | Active | 890 | IC50 (KYSE-520 cell line [17]): 1680 nM; EC50 at 24 h [18]: 45000 nM; inhibition [19]: Active; Activity (SCC-4 [20]): Active
